ChEMBL document CHEMBL4689842, “EUbOPEN Chemogenomics Library wave 1” (2021)

System: HEK-293T
Experiment: Multiplex assay against HEK293T;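 on Population Tubulin-Different-Phenotype (%): share of the cells with healthy nuclei that show this phenotype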
Assay type: toxicity, cell-based
Conditions: human
Procedure, shortened: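 Hoechst33342, BioTracker Green Microtubule Cytoskeleton Dye, MitoTracker Red and Annexin V Alexa Fluor 680 were added to live cells at seeding, and imaging on a CQ1 microscope at 37°C and 5% CO2 followed compound addition. Gating by CellPathfinder machine learning separated cells into Hoechst high-intensity objects or normal cells, then normal cells into healthy, pyknosed or fragmented nuclei, then pyknosed cells into mitotic or apoptotic. Per cents of healthy-nucleus cells are reported for the tubulin, mitochondrial-mass and membrane-permeability phenotypes.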

[1] = 12 h, 1 µM, compound concentration 1 uM, replicate 1
[2] = 12 h, 1 µM, compound concentration 1 uM, replicate 2
[3] = 12 h, 10 µM, compound concentration 10 uM, replicate 1
[4] = 12 h, 10 µM, compound concentration 10 uM, replicate 2
[5] = 24 h, 1 µM, compound concentration 1 uM, replicate 1
[6] = 24 h, 1 µM, compound concentration 1 uM, replicate 2
[7] = 24 h, 10 µM, compound concentration 10 uM, replicate 1
[8] = 24 h, 10 µM, compound concentration 10 uM, replicate 2
[9] = 48 h, 1 µM, compound concentration 1 uM, replicate 1
[10] = 48 h, 1 µM, compound concentration 1 uM, replicate 2
[11] = 48 h, 10 µM, compound concentration 10 uM, replicate 1
[12] = 48 h, 10 µM, compound concentration 10 uM, replicate 2

COc1ccccc1CN[C@H]1C2CCN(CC2)[C@H]1C(c1ccccc1)c1ccccc1 [CP-96345]
Population Apoptotic (%) [1]: 61%
Population Fragmented Nuclei (%) [1]: 12%
Population Healthy Nuclei (%) [1]: 37%
Population Hoechst High Intensity Objects (%) [1]: 13%
Population Membrane Permeable-Phenotype (%) [1]: 0%
Population Mitochondria Different-Phenotype (%) [1]: 90%
Population Mitotic Cells (%) [1]: 38%
Population Normal (%) [1]: 86%
Population Pyknosed Nuclei (%) [1]: 50%
Population Tubulin-Different-Phenotype (%) [1]: 80%
Total Cell Count [1]: 250
Population Apoptotic (%) [2]: 8%
Population Fragmented Nuclei (%) [2]: 3%
Population Healthy Nuclei (%) [2]: 54%
Population Hoechst High Intensity Objects (%) [2]: 3%
Population Membrane Permeable-Phenotype (%) [2]: 10%
Population Mitochondria Different-Phenotype (%) [2]: 17%
Population Mitotic Cells (%) [2]: 91%
Population Normal (%) [2]: 96%
Population Pyknosed Nuclei (%) [2]: 42%
Population Tubulin-Different-Phenotype (%) [2]: 21%
Total Cell Count [2]: 244
Population Apoptotic (%) [3]: 79%
Population Fragmented Nuclei (%) [3]: 9%
Population Healthy Nuclei (%) [3]: 27%
Population Hoechst High Intensity Objects (%) [3]: 13%
Population Membrane Permeable-Phenotype (%) [3]: 2%
Population Mitochondria Different-Phenotype (%) [3]: 100%
Population Mitotic Cells (%) [3]: 20%
Population Normal (%) [3]: 86%
Population Pyknosed Nuclei (%) [3]: 63%
Population Tubulin-Different-Phenotype (%) [3]: 97%
Total Cell Count [3]: 296
Population Apoptotic (%) [4]: 25%
Population Fragmented Nuclei (%) [4]: 2%
Population Healthy Nuclei (%) [4]: 36%
Population Hoechst High Intensity Objects (%) [4]: 4%
Population Membrane Permeable-Phenotype (%) [4]: 6%
Population Mitochondria Different-Phenotype (%) [4]: 77%
Population Mitotic Cells (%) [4]: 74%
Population Normal (%) [4]: 95%
Population Pyknosed Nuclei (%) [4]: 60%
Population Tubulin-Different-Phenotype (%) [4]: 74%
Total Cell Count [4]: 179
Population Apoptotic (%) [5]: 56%
Population Fragmented Nuclei (%) [5]: 11%
Population Healthy Nuclei (%) [5]: 45%
Population Hoechst High Intensity Objects (%) [5]: 16%
Population Membrane Permeable-Phenotype (%) [5]: 6%
Population Mitochondria Different-Phenotype (%) [5]: 87%
Population Mitotic Cells (%) [5]: 43%
Population Normal (%) [5]: 83%
Population Pyknosed Nuclei (%) [5]: 43%
Population Tubulin-Different-Phenotype (%) [5]: 67%
Total Cell Count [5]: 253
Population Apoptotic (%) [6]: 10%
Population Fragmented Nuclei (%) [6]: 2%
Population Healthy Nuclei (%) [6]: 67%
Population Hoechst High Intensity Objects (%) [6]: 3%
Population Membrane Permeable-Phenotype (%) [6]: 5%
Population Mitochondria Different-Phenotype (%) [6]: 14%
Population Mitotic Cells (%) [6]: 89%
Population Normal (%) [6]: 97%
Population Pyknosed Nuclei (%) [6]: 30%
Population Tubulin-Different-Phenotype (%) [6]: 20%
Total Cell Count [6]: 333
Population Apoptotic (%) [7]: 81%
Population Fragmented Nuclei (%) [7]: 13%
Population Healthy Nuclei (%) [7]: 39%
Population Hoechst High Intensity Objects (%) [7]: 11%
Population Membrane Permeable-Phenotype (%) [7]: 0%
Population Mitochondria Different-Phenotype (%) [7]: 100%
Population Mitotic Cells (%) [7]: 18%
Population Normal (%) [7]: 88%
Population Pyknosed Nuclei (%) [7]: 47%
Population Tubulin-Different-Phenotype (%) [7]: 99%
Total Cell Count [7]: 298
Population Apoptotic (%) [8]: 26%
Population Fragmented Nuclei (%) [8]: 5%
Population Healthy Nuclei (%) [8]: 44%
Population Hoechst High Intensity Objects (%) [8]: 2%
Population Membrane Permeable-Phenotype (%) [8]: 4%
Population Mitochondria Different-Phenotype (%) [8]: 75%
Population Mitotic Cells (%) [8]: 73%
Population Normal (%) [8]: 97%
Population Pyknosed Nuclei (%) [8]: 50%
Population Tubulin-Different-Phenotype (%) [8]: 72%
Total Cell Count [8]: 218
Population Apoptotic (%) [9]: 48%
Population Fragmented Nuclei (%) [9]: 15%
Population Healthy Nuclei (%) [9]: 48%
Population Hoechst High Intensity Objects (%) [9]: 14%
Population Membrane Permeable-Phenotype (%) [9]: 4%
Population Mitochondria Different-Phenotype (%) [9]: 57%
Population Mitotic Cells (%) [9]: 51%
Population Normal (%) [9]: 85%
Population Pyknosed Nuclei (%) [9]: 36%
Population Tubulin-Different-Phenotype (%) [9]: 58%
Total Cell Count [9]: 334
Population Apoptotic (%) [10]: 8%
Population Fragmented Nuclei (%) [10]: 3%
Population Healthy Nuclei (%) [10]: 86%
Population Hoechst High Intensity Objects (%) [10]: 2%
Population Membrane Permeable-Phenotype (%) [10]: 6%
Population Mitochondria Different-Phenotype (%) [10]: 4%
Population Mitotic Cells (%) [10]: 91%
Population Normal (%) [10]: 97%
Population Pyknosed Nuclei (%) [10]: 9%
Population Tubulin-Different-Phenotype (%) [10]: 13%
Total Cell Count [10]: 612
Population Apoptotic (%) [11]: 79%
Population Fragmented Nuclei (%) [11]: 16%
Population Healthy Nuclei (%) [11]: 55%
Population Hoechst High Intensity Objects (%) [11]: 13%
Population Membrane Permeable-Phenotype (%) [11]: 0%
Population Mitochondria Different-Phenotype (%) [11]: 98%
Population Mitotic Cells (%) [11]: 20%
Population Normal (%) [11]: 86%
Population Pyknosed Nuclei (%) [11]: 28%
Population Tubulin-Different-Phenotype (%) [11]: 94%
Total Cell Count [11]: 327
Population Apoptotic (%) [12]: 39%
Population Fragmented Nuclei (%) [12]: 3%
Population Healthy Nuclei (%) [12]: 71%
Population Hoechst High Intensity Objects (%) [12]: 2%
Population Membrane Permeable-Phenotype (%) [12]: 4%
Population Mitochondria Different-Phenotype (%) [12]: 39%
Population Mitotic Cells (%) [12]: 60%
Population Normal (%) [12]: 97%
Population Pyknosed Nuclei (%) [12]: 25%
Population Tubulin-Different-Phenotype (%) [12]: 63%
Total Cell Count [12]: 330
